Series [1] can be described thus: folding enthalpy; higher = less favourable; fluorescence melt of hairpins on a sequencing array, two-state fit. The settings on record: sodium 0.088 M. The method in brief:
(§1)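 Melting temperature and folding enthalpy were derived from bootstrapped two-state fits. The fitted temperatures were raised by 9.35 °C to agree with UV melts, and four replicates were combined by inverse variance. The underlying data were Cy3 fluorescence images of library hairpins, with annealed Cy3 and quencher oligos, on a sequenced MiSeq flow cell in 50 mM Na-HEPES pH 8.0, 25 mM NaCl, taken in 2.5 °C steps up to 60 °C, normalised to pre-quench Cy3 and to control constructs.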

Series [2] is described as follows: melting temperature; fluorescence melt of hairpins on a sequencing array, two-state fit, raised by 9.35 °C to match UV melts. The settings on record: sodium 0.088 M. Summed up:
as §1

For the sequence GCATTTGGAAACAAATGC (((((((....))))))), the folding enthalpy in series [1] was -46.7 kcal/mol. The Tm in series [2] amounted to 60 °C.
Take GCATTTGGAAACAGATGC ((((.((....)).)))): the folding enthalpy in series [1] was -33.4 kcal/mol. Also, in series [2], the Tm was determined as 44 °C.
For GCCAAACGAAAGTTAGGC (((.(((....))).))) the same measures were -29.5 kcal/mol and 54.9 °C.
GCCAAATCGAAAGATGGC (((..(((....)))))): in series [1], the folding enthalpy was -27.2 kcal/mol. In addition, the Tm in series [2] is 47.4 °C.
GCCAACCGAAAGGTCGGC (((.(((....))).))): the folding enthalpy in series [1] is -40.2 kcal/mol. Further, in series [2], the Tm is 59.4 °C.
For GCCAACCGAAAGGTGGC (((.(((....)))))) the same measures were -22.9 kcal/mol and 67.4 °C.
For GCCAACGAAAGTTCCGGC ((((((....)))..))) the same measures were -20.6 kcal/mol and 36.3 °C.
GCCAACGAAAGTTCGGGC ((((((....)))..))): in series [1], the folding enthalpy is -30 kcal/mol. Moreover, the Tm in series [2] turned out to be 43.8 °C.
For GCCAACGAAAGTTGGGGC ((((((....)))..))), in series [1], the folding enthalpy was -15.3 kcal/mol. In addition, the Tm in series [2] came to 65.4 °C.
The matching figures for GCCAACGAAAGTTTCGGC ((((((....)))..))): -18.4 kcal/mol and 39 °C.
For GCCAACGAAAGTTTGGC ((((((....))).))) the same measures were -34.1 kcal/mol and 54.6 °C.
The matching figures for GCCAACGCGAAAGCGGGC (((..(((....)))))): -16.4 kcal/mol and 63.4 °C.
Turning to GCCAACGGAAACGTTAGC ((.((((....)))).)), in series [1], the folding enthalpy is -23.6 kcal/mol. Further, in series [2], the Tm was found to be 40 °C.
For GCCAAGCGAAAGCACGGC (((..((....))..))) the same measures were -30.4 kcal/mol and 57.4 °C.
For GCCAAGCGAAAGCATAGC ((.(.((....)).).)) the same measures were -12.9 kcal/mol and 30.7 °C.
For GCCAAGCGAAAGCATCGC ((.(.((....)).).)) the same measures were -6.8 kcal/mol and 31.2 °C.
Turning to GCCAAGCGAAAGCCTTGC ((.(.((....)).).)), in series [1], the folding enthalpy is -13.6 kcal/mol. Also, in series [2], the Tm was 33.9 °C.
In the case of GCCAAGCGAAAGCGTAGC ((.(.((....)).).)), the folding enthalpy in series [1] was -13.3 kcal/mol. The Tm in series [2] was found to be 47.5 °C.
The matching figures for GCCAAGCGAAAGCGTCGC ((.(.((....)).).)): -12.9 kcal/mol and 45.5 °C.
The matching figures for GCCAAGCGAAAGCTAAGC ((..(((....)))..)): -14.4 kcal/mol and 37.6 °C.
The matching figures for GCCAAGCGAAAGCTACGC ((..(((....)))..)): -11 kcal/mol and 34.7 °C.
As to GCCAAGCGAAAGCTGCGC ((..(((....)))..)), the folding enthalpy in series [1] is -20.8 kcal/mol. Also, the Tm in series [2] was 51.6 °C.
For GCCAAGCGAAAGCTGTGC ((..(((....)))..)) the same measures were -17.4 kcal/mol and 46.4 °C.
For GCCAAGGGAAACCTCGGC (((.(((....))).))) the same measures were -29.2 kcal/mol and 46 °C.
For GCCAAGGGAAACCTTGAC (.(((((....))))).) the same measures were -20.6 kcal/mol and 39.6 °C.
As to GCCAAGTCGAAAGACGGC (((..(((....)))))), in series [1], the folding enthalpy is -25.6 kcal/mol. In addition, the Tm in series [2] was found to be 52.7 °C.
As to GCCAATCGAAAGATGGC (((.(((....)))))), the folding enthalpy in series [1] was -35.5 kcal/mol. Further, the Tm in series [2] turned out to be 55.4 °C.
For GCCACACGAAAGTGAGGC (((.(((....))).))) the same measures were -35.8 kcal/mol and 66.2 °C.
The matching figures for GCCACAGCGAAAGCTGGC (((..(((....)))))): -12.5 kcal/mol and 51.9 °C.
In the case of GCCACAGGAAACCATGGC ((((..(....)..)))), in series [1], the folding enthalpy is -22.8 kcal/mol. In series [2], the Tm was 33.3 °C.
For GCCACAGGAAACTGTAGC ((.((((....)))).)) the same measures were -24.3 kcal/mol and 39.4 °C.
The matching figures for GCCACAGGAAACTGTGAC (.(((((....))))).): -15.9 kcal/mol and 46 °C.
For GCCACCGAAAGGTAGGC ((((((....))).))) the same measures were -32.2 kcal/mol and 62.7 °C.
For the sequence GCCACCGAAAGGTCCGGC ((((((....)))..))), the folding enthalpy in series [1] is -17 kcal/mol. In addition, the Tm in series [2] is 46.8 °C.
GCCACCGGAAACAGCGGC (((.(.(....).).))): in series [1], the folding enthalpy is -16.9 kcal/mol. Further, in series [2], the Tm stood at 32.5 °C.
For GCCACGACGAAAGTCGGC (((..(((....)))))) the same measures were -10.2 kcal/mol and 44.1 °C.
In the case of GCCACGCGAAAGCCCGGC (((..((....))..))), in series [1], the folding enthalpy is -18.5 kcal/mol. Moreover, in series [2], the Tm amounted to 43.7 °C.
For GCCACGCGAAAGCGACGC ((..(((....)))..)) the same measures were -11.8 kcal/mol and 39.8 °C.
The matching figures for GCCACGCGAAAGCGCCGC ((..(((....)))..)): -8.83 kcal/mol and 29.1 °C.
The matching figures for GCCACGCGAAAGCGCTGC ((..(((....)))..)): -11 kcal/mol and 37.4 °C.
GCCACGCGAAAGCTTGGC ((((.((....)).)))): the folding enthalpy in series [1] is -35.5 kcal/mol. For the same sequence, the Tm in series [2] came to 66 °C.
The matching figures for GCCACGGGAAACCGCGGC (((.(((....))).))): -44.5 kcal/mol and 59.1 °C.
For GCCACGTCGAAAGACGGC (((..(((....)))))) the same measures were -10.8 kcal/mol and 49.5 °C.
The matching figures for GCCACTCGAAAGAGCGGC (((.(((....))).))): -46.9 kcal/mol and 61.3 °C.
On to GCCACTCGAAAGAGGGC (((.(((....)))))), for which the folding enthalpy in series [1] was -24.3 kcal/mol. The Tm in series [2] is 54.7 °C.
Regarding GCCACTGGAAACGGTGGC (((((.(....).))))), the folding enthalpy in series [1] was -50.6 kcal/mol. Moreover, the Tm in series [2] came to 58.6 °C.
For GCCAGAGGAAACTCTAGC ((.((((....)))).)) the same measures were -17.3 kcal/mol and 34.1 °C.
Turning to GCCAGCGAAAGCTAGGGC ((((((....)))..))), the folding enthalpy in series [1] was -31.6 kcal/mol. For the same sequence, in series [2], the Tm turned out to be 52.7 °C.
For GCCAGCGGAAACGTTGGC ((((.((....)).)))) the same measures were -38.9 kcal/mol and 59.4 °C.
For GCCAGCTCGAAAGAGGGC (((..(((....)))))) the same measures were -24.5 kcal/mol and 45 °C.
The matching figures for GCCAGGCGAAAGCCAAGC ((..(((....)))..)): -13.3 kcal/mol and 44.8 °C.
With GCCAGGCGAAAGCCTAGC ((.((((....)))).)), the folding enthalpy in series [1] is -15.7 kcal/mol. In series [2], the Tm came to 51.4 °C.
On to GCCAGGCGAAAGCCTTGC ((.((((....)))).)), for which the folding enthalpy in series [1] is -20 kcal/mol. Moreover, in series [2], the Tm came out at 56.9 °C.
Regarding GCCAGGCGAAAGCGAGGC (((..((....))..))), the folding enthalpy in series [1] is -21.1 kcal/mol. Further, the Tm in series [2] was found to be 59.4 °C.

For the origin of these results see the array DNA melting data of Ke et al. (doi:10.1101/2024.01.08.574731).
